Converted amounts (≈) assume the structure as drawn.
Tests used:
Staphylococcus aureus [1] = experiment: Antibacterial activity against Staphylococcus aureus ATCC 6538 after 18 hrs; format: functional; conditions: ATCC 6538, 18 h
Outline: (§1)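 Broth microdilution in Nutrient Broth No. 2; stocks in ethanol diluted to 0.01–128 µg/ml (triclosan) or 0.25–256 µg/ml (glycosides). Overnight 37 °C NB2 cultures diluted 1 in 10^4 in saline and added to the dilutions. Incubation at 37 °C with agitation, OD read every 15 min; MIC is the lowest concentration preventing any OD rise after 18 h.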

Staphylococcus aureus [2] = experiment: Antibacterial activity against Staphylococcus aureus ATCC 6538P after 18 hrs; format: functional; outline: as §1
Staphylococcus aureus [3] = experiment: Antibacterial activity against Staphylococcus aureus ATCC 9144 after 18 hrs; format: functional; conditions: ATCC 9144, 18 h; outline: as §1
Staphylococcus aureus [4] = experiment: Antibacterial activity against Staphylococcus aureus ATCC 25923 after 18 hrs; format: functional; conditions: ATCC 25923, 18 h; outline: as §1
Staphylococcus aureus [5] = experiment: Antibacterial activity against Staphylococcus aureus ATCC 29213 after 18 hrs; format: functional; conditions: ATCC 29213, 18 h; outline: as §1
Staphylococcus aureus [6] = experiment: Antibacterial activity against Staphylococcus aureus NCTC 13758 after 18 hrs; format: functional; conditions: NCTC 13758, 18 h; outline: as §1
Staphylococcus aureus [7] = experiment: Antibacterial activity against Staphylococcus aureus OCC 104 after 18 hrs; format: functional; conditions: OCC 104, 18 h; outline: as §1
Staphylococcus aureus [8] = experiment: Antibacterial activity against Staphylococcus aureus OCC 106 after 18 hrs; format: functional; conditions: OCC 106, 18 h; outline: as §1
[9] = system: Staphylococcus epidermidis; experiment: Antibacterial activity against Staphylococcus epidermidis 155 after 18 hrs; format: functional; conditions: Staphylococcus epidermidis, 155, 18 h; outline: as §1
[10] = system: Staphylococcus epidermidis; experiment: Antibacterial activity against Staphylococcus epidermidis ATCC 12228 after 18 hrs; format: functional; conditions: ATCC 12228, 18 h; outline: as §1
[11] = system: Staphylococcus epidermidis; experiment: Antibacterial activity against Staphylococcus epidermidis ATCC 14990 after 18 hrs; format: functional; conditions: ATCC 14990, 18 h; outline: as §1
[12] = system: Staphylococcus haemolyticus; experiment: Antibacterial activity against Staphylococcus haemolyticus OCC 2223 after 18 hrs; format: functional; conditions: OCC 2223, 18 h
Outline: (§2)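 Broth microdilution in Nutrient Broth No. 2. Ethanol stocks were diluted in broth to 0.01–128 µg/ml for triclosan and 0.25–256 µg/ml for glycosides. Overnight 37°C NB2 cultures were diluted 1 in 10^4 in saline and added to the wells. Plates were incubated at 37°C with OD read every 15 min after agitation. MIC was the lowest concentration giving no OD increase at 18 h.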

[13] = system: Staphylococcus saprophyticus; experiment: Antibacterial activity against Staphylococcus saprophyticus ATCC 15305 after 18 hrs; format: functional; conditions: ATCC 15305, 18 h; outline: as §2
Streptococcus agalactiae = experiment: Antibacterial activity against Streptococcus agalactiae OCC 182 after 18 hrs; format: functional; conditions: OCC 182, 18 h; outline: as §2
Streptococcus pneumoniae [14] = experiment: Antibacterial activity against Streptococcus pneumoniae 6305 after 18 hrs; format: functional; conditions: Streptococcus pneumoniae, 6305, 18 h; outline: as §2
Streptococcus pneumoniae [15] = experiment: Antibacterial activity against Streptococcus pneumoniae ATCC 49619 after 18 hrs; format: functional; conditions: ATCC 49619, 18 h; outline: as §2
Streptococcus pyogenes = experiment: Antibacterial activity against Streptococcus pyogenes ATCC 19615 after 18 hrs; format: functional; conditions: ATCC 19615, 18 h; outline: as §2
Streptococcus viridans = experiment: Antibacterial activity against Streptococcus viridans OCC 234 after 18 hrs; format: functional; conditions: OCC 234, 18 h; outline: as §2
[16] = system: Salmonella enterica subsp. enterica serovar Abony; experiment: Antibacterial activity against Salmonella enterica subspecies enterica serotype Abony NCTC 6017 after 18 hrs; format: functional; conditions: NCTC 6017, 18 h; outline: as §1
[17] = Antibacterial activity against Salmonella enterica subspecies enterica serotype Arizonae OCC 706 after 18 hrs; format: functional, Salmonella enterica subsp. enterica serovar Arizonae; conditions: OCC 706, 18 h; outline: as §1
[18] = Antibacterial activity against Salmonella enterica subspecies enterica serotype Dublin OCC 627 after 18 hrs; format: functional, Salmonella enterica subsp. enterica serovar Dublin; conditions: OCC 627, 18 h; outline: as §1
Salmonella enteritidis = experiment: Antibacterial activity against Salmonella enterica subspecies enterica serotype Enteritidis 13076 after 18 hrs; format: functional, Salmonella enterica subsp. enterica serovar Enteritidis; conditions: Salmonella enterica, 13076, 18 h; outline: as §1
[19] = Antibacterial activity against Salmonella enterica subspecies enterica serotype Indiana OCC 597 after 18 hrs; format: functional, Salmonella enterica subsp. enterica serovar Indiana; conditions: OCC 597, 18 h; outline: as §1
[20] = Antibacterial activity against Salmonella enterica subspecies enterica serotype Infantis OCC 2133 after 18 hrs; format: functional, Salmonella enterica subsp. enterica serovar Infantis; conditions: OCC 2133, 18 h; outline: as §1
[21] = Antibacterial activity against Salmonella enterica subspecies enterica serotype Nottingham NCTC 7832 after 18 hrs; format: functional, Salmonella enterica subsp. enterica serovar Nottingham; conditions: NCTC 7832, 18 h; outline: as §1
[22] = Antibacterial activity against Salmonella enterica subspecies enterica serotype Poona NCTC 4840 after 18 hrs; format: functional, Salmonella enterica subsp. enterica serovar Poona; conditions: NCTC 4840, 18 h; outline: as §1
[23] = Antibacterial activity against Salmonella enterica subspecies enterica serotype Pullorum OCC 273 after 18 hrs; format: functional, Salmonella enterica subsp. enterica serovar Pullorum; conditions: OCC 273, 18 h; outline: as §1
Salmonella typhimurium = experiment: Antibacterial activity against Salmonella enterica subspecies enterica serotype typhimurium ATCC 14028 after 18 hrs; format: functional, Salmonella enterica subsp. enterica serovar Typhimurium; conditions: ATCC 14028, 18 h; outline: as §1
[24] = Antibacterial activity against Salmonella enterica subspecies enterica serotype Virchow NCTC 5742 after 18 hrs; format: functional, Salmonella enterica subsp. enterica serovar Virchow; conditions: NCTC 5742, 18 h; outline: as §1

## OC[C@H]1O[C@H](Oc2cc(Cl)ccc2Oc2ccc(Cl)cc2Cl)[C@H](O)[C@@H](O)[C@H]1O
Staphylococcus aureus [1]
  MIC: 8 to 16 µg/mL (≈ 17.7 to 35.4 µM)
Staphylococcus aureus [2]
  MIC: 8 to 16 µg/mL (≈ 17.7 to 35.4 µM)
Staphylococcus aureus [3]
  MIC: 8 to 16 µg/mL (≈ 17.7 to 35.4 µM)
Staphylococcus aureus [4]
  MIC: 8 to 16 µg/mL (≈ 17.7 to 35.4 µM)
Staphylococcus aureus [5]
  MIC: 8 to 16 µg/mL (≈ 17.7 to 35.4 µM)
Staphylococcus aureus [6]
  MIC: 8 to 16 µg/mL (≈ 17.7 to 35.4 µM)
Staphylococcus aureus [7]
  MIC: 8 to 16 µg/mL (≈ 17.7 to 35.4 µM)
Staphylococcus aureus [8]
  MIC: 8 to 16 µg/mL (≈ 17.7 to 35.4 µM)
[9]
  MIC: 8 to 32 µg/mL (≈ 17.7 to 70.8 µM)
[10]
  MIC: 8 to 32 µg/mL (≈ 17.7 to 70.8 µM)
[11]
  MIC: 8 to 32 µg/mL (≈ 17.7 to 70.8 µM)
[12]
  MIC: 16 µg/mL (≈ 35.4 µM)
[13]
  MIC: 64 µg/mL (≈ 142 µM)
Streptococcus agalactiae
  MIC: > 256 µg/mL
Streptococcus pneumoniae [14]
  MIC: 128 µg/mL (≈ 283 µM)
Streptococcus pneumoniae [15]
  MIC: 128 µg/mL (≈ 283 µM)
Streptococcus pyogenes
  MIC: 256 µg/mL (≈ 567 µM)
Streptococcus viridans
  MIC: > 256 µg/mL
[16]
  MIC: 32 to 64 µg/mL (≈ 70.8 to 142 µM)
[17]
  MIC: 32 to 64 µg/mL (≈ 70.8 to 142 µM)
[18]
  MIC: 32 to 64 µg/mL (≈ 70.8 to 142 µM)
Salmonella enteritidis
  MIC: 32 to 64 µg/mL (≈ 70.8 to 142 µM)
[19]
  MIC: 32 to 64 µg/mL (≈ 70.8 to 142 µM)
[20]
  MIC: 32 to 64 µg/mL (≈ 70.8 to 142 µM)
[21]
  MIC: 32 to 64 µg/mL (≈ 70.8 to 142 µM)
[22]
  MIC: 32 to 64 µg/mL (≈ 70.8 to 142 µM)
[23]
  MIC: 32 to 64 µg/mL (≈ 70.8 to 142 µM)
Salmonella typhimurium
  MIC: 32 to 64 µg/mL (≈ 70.8 to 142 µM)
[24]
  MIC: 32 to 64 µg/mL (≈ 70.8 to 142 µM)
